The record followed here is ChEMBL document CHEMBL2321794, “Evaluation of difluoromethyl ketones as agonists of the γ-aminobutyric acid type B (GABAB) receptor” (J Med Chem, 2013).

Activity calls are given as the source filed them. No cut-off for these calls is given here.

One data set concerns HEK293. Put plainly: Cytotoxicity against HEK293 cells expressing human GABA-B B1/B2 receptor gene after 3 hrs by MTS assay. In kind it is cell-based. Conditions: hek293, 3 h. The gist of the method: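 MTS viability in HEK293 cells stably expressing human GABA-B1/B2 with Cre-luc reporter: about 65000 cells/well plated overnight, treated 3 h at 37 °C, 5% CO2 in Optimem, in triplicate. CellTiter Aqueous One reagent then added for 1.5 h; absorbance read at 490 nm.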

Data set [1] has as its target GABA-A receptor; alpha-1/beta-2/gamma-2 (Rattus norvegicus, UniProt P18508+P62813+P63138). Put plainly: Agonist activity at rat GABA-A alpha1beta2gamma2 receptor expressed in human TSA201 cells by whole cell voltage-clamp method. In kind it is cell-based. In outline:
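Whole-cell voltage clamp at rt, holding potential −60 mV, in tsA201 cells transiently transfected (calcium phosphate) with rat α1, β2, γ2s subunits plus GFP (1:1:5:1); recorded the day after replating. Compounds applied at 100 μM via gap-free protocol; currents compared with response to 100 μM GABA. Intracellular NMDG-Cl/CsCl pH 7.2; extracellular NaCl/HEPES pH 7.4; 1 kHz filtering and sampling.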

The next data set deals with GABA-B receptor (Homo sapiens, UniProt O75899+Q9UBS5). Put plainly: Agonist activity at human GABA-B B1/B2 receptor expressed in HEK293 cells assessed as inhibition of forskolin-stimulated cAMP accumulation after 3 hrs by luciferase reporter gene assay. In kind it is functional, cell-based.
Data set [2] deals with Mus musculus. Description: Anxiolytic activity in high alcohol preferring-2 mouse assessed as reduction of startle response under light and noise condition at 12.5 mg/kg, ip treated 25 mins prior to test. In kind it is functional, organism-based. The arrangement: dose 12.5 mg/kg. The gist of the method: (§1)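 Experimentally naive HAP2 mice (16 male, 16 female, 316–332 days old). Given ip at 10 mL/kg in 10% DMSO/45% (w/v) 2-hydroxypropyl-β-cyclodextrin in distilled water, 25 min before the test. Conditioning 24 h prior: 40 trials of 30 s, 7 W light paired with 0.5 s, 0.8 mA foot shock at 2 min intervals. Startle force in grams excluding body weight, 70–71 dB background, sexes pooled.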

In data set [3] the test system is Mus musculus. Description: Anxiolytic activity in high alcohol preferring-2 mouse assessed as reduction of startle response under noise alone condition at 12.5 mg/kg, ip treated 25 mins prior to test. In kind it is functional, organism-based. The arrangement: dose 12.5 mg/kg. The gist of the method:
as §1

For data set [4], the system named is Mus musculus. Description: Anxiolytic activity in high alcohol preferring-2 mouse assessed as reduction of startle response under light and noise condition at 36 mg/kg, ip treated 25 mins prior to test. It is filed as functional, organism-based. The arrangement: dose 36 mg/kg. The gist of the method:
(§2)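 HAP2 mice, experimentally naive (16 male, 16 female, 316–332 days old), given compound ip at 10 mL/kg in 10% DMSO/45% (w/v) 2-hydroxypropyl-β-cyclodextrin in water, 25 min before test. Conditioning: 40 trials of 30 s light paired with 0.5 s, 0.8 mA foot shock; test 24 h later. Startle force in grams on noise-alone and light + noise trials, 70–71 dB background; sexes pooled.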

For data set [5], the target named is T1, GABA-A receptor; alpha-1/beta-2/gamma-2 (Rattus norvegicus) (UniProt P18508+P62813+P63138). Put plainly: Agonist activity at rat GABA-Aalpha1beta2gamma2 activity expressed in human TSA201 cells assessed as potentiation of 1 uM GABA-induced current amplitude at 100 uM by whole cell voltage-clamp method. In kind it is cell-based. The gist of the method:
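Modulation test on tsA201 cells expressing rat α1β2γ2s GABA-A receptor under whole-cell voltage clamp at −60 mV, rt: 1 μM GABA applied alone or simultaneously with 100 μM compound; current amplitude normalized, mean ± SE, N = 5 cells.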

Data set [6] concerns Mus musculus. Put plainly: Anxiolytic activity in high alcohol preferring-2 mouse assessed as reduction of startle response under noise alone condition at 36 mg/kg, ip treated 25 mins prior to test. In kind it is functional, organism-based. The arrangement: dose 36 mg/kg. The gist of the method:
as §2

The target of data set [7] is T1, GABA-A receptor; alpha-1/beta-2/gamma-2 (Rattus norvegicus). Put plainly: Agonist activity at rat GABA-Aalpha1beta2gamma2 activity expressed in human TSA201 cells assessed as potentiation of 100 uM GABA-induced current amplitude at 100 uM by whole cell voltage-clamp method. It is filed as cell-based. In outline:
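Same whole-cell clamp setup (rat α1β2γ2s in tsA201, −60 mV, rt): 100 μM GABA, near-saturating, co-applied with 100 μM compound versus GABA alone; normalized current amplitude, mean ± SE, N = 5.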

Data set [8] concerns Mus musculus. Description: Anxiolytic activity in high alcohol preferring-2 mouse assessed as reduction of startle response under noise alone condition at 7.5 mg/kg, ip treated 25 mins prior to test. Conditions: route intraperitoneal. In kind it is functional. The gist of the method: (§3)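 Male and female HAP2 mice (7 of each, 133–142 days old) with prior startle testing, prepulse testing and vehicle or drug injections, followed by a 15-day washout and counterbalancing. Dosed ip (10 mL/kg, distilled water vehicle) 25 min before the test session. Light (30 s, 7 W) was paired with foot shock (0.5 s, 0.8 mA; 40 trials) 24 h earlier. Startle force in grams, sexes pooled, mean ± SEM.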

Data set [9] deals with Mus musculus. Put plainly: Anxiolytic activity in high alcohol preferring-2 mouse assessed as reduction of startle response under light and noise condition at 7.5 mg/kg, ip treated 25 mins prior to test. In kind it is functional. Conditions: route intraperitoneal. In outline: as §3

GABA-B receptor, sequence (Q9UBS5 whole entry): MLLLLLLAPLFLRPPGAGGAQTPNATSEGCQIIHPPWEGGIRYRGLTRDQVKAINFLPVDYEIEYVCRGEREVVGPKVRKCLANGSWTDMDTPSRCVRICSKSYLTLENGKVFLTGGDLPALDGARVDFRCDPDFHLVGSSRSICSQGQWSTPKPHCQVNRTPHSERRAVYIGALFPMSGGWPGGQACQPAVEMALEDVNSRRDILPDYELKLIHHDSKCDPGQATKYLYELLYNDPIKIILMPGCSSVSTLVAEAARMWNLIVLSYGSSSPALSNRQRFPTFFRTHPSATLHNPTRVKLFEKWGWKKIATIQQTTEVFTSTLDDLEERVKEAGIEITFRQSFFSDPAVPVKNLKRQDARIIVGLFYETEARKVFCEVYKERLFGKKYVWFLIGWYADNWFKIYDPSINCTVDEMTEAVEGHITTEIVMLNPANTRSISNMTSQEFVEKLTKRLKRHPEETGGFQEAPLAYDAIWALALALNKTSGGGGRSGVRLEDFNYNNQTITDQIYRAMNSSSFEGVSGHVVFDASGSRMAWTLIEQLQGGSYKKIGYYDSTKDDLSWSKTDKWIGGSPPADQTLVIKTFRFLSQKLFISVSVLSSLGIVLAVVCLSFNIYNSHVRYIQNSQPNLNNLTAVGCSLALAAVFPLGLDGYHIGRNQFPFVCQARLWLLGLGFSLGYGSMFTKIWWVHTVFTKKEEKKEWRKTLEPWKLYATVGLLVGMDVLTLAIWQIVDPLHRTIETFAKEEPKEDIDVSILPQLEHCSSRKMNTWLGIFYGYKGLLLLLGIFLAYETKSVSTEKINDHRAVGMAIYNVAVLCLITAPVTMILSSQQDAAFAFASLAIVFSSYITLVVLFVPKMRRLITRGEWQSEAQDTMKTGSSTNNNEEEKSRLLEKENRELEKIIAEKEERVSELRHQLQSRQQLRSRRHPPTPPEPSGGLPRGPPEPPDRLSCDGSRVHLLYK
GABA-B receptor, sequence (O75899 whole entry): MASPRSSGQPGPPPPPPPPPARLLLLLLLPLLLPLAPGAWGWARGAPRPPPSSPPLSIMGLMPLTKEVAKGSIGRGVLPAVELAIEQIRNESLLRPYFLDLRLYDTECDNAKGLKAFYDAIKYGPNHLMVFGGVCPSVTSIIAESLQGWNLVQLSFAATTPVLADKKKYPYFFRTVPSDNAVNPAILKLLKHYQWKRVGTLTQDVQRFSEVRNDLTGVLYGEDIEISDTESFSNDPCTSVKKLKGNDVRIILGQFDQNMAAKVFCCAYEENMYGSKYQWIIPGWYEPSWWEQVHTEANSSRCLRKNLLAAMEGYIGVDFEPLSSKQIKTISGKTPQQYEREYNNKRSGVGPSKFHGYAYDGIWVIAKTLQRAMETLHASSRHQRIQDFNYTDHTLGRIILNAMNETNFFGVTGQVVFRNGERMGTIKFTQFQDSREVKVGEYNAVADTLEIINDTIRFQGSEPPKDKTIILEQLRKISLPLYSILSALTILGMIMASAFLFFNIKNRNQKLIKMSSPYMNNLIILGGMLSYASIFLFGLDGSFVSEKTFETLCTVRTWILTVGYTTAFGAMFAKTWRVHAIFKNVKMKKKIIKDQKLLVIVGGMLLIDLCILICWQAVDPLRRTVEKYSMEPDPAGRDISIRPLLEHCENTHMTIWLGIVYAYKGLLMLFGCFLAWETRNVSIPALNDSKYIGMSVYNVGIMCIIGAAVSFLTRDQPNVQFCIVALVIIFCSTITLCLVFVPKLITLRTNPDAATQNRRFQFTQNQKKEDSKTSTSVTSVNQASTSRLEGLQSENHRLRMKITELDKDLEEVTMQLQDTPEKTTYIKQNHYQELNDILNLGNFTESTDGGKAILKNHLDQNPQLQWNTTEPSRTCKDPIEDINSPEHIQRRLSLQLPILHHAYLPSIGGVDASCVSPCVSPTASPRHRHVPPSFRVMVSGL
GABA-A receptor; alpha-1/beta-2/gamma-2, sequence (P18508 whole entry): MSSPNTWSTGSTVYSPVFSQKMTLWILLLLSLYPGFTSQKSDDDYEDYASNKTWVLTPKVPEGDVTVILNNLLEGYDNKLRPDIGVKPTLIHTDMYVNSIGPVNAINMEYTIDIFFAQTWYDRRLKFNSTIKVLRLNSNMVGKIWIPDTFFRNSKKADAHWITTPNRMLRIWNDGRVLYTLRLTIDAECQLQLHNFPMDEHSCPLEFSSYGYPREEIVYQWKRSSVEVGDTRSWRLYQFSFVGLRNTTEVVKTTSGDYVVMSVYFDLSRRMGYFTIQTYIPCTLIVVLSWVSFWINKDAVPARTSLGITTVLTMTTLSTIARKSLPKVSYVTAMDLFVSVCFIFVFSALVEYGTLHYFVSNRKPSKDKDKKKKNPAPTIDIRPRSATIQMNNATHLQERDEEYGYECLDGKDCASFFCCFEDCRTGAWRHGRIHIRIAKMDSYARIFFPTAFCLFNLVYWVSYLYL
GABA-A receptor; alpha-1/beta-2/gamma-2, sequence (P62813 whole entry): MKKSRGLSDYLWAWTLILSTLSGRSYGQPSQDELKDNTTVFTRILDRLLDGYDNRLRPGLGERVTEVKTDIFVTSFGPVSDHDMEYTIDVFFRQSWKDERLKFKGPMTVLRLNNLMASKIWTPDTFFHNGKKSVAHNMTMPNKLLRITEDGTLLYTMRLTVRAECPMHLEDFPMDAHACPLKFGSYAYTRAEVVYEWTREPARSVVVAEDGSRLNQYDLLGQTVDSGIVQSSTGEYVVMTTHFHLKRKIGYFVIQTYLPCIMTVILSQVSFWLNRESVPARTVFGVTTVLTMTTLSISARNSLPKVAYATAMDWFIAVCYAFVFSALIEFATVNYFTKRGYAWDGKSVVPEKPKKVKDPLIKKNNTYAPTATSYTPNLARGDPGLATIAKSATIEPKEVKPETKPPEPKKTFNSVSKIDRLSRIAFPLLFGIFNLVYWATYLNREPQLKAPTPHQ
GABA-A receptor; alpha-1/beta-2/gamma-2, sequence (P63138 whole entry): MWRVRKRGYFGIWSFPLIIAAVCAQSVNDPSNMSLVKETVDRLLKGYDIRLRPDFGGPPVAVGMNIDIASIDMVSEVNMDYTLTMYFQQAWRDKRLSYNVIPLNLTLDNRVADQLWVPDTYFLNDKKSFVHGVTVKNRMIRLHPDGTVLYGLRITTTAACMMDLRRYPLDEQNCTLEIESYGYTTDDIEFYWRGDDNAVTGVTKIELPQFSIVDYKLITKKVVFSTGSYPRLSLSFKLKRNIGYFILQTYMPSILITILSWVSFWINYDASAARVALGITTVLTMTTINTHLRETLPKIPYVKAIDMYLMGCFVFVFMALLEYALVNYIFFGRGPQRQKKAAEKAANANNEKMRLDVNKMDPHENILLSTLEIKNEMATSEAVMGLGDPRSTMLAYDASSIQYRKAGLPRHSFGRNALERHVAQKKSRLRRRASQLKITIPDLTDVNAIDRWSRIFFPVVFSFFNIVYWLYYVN

With `CC(=O)c1ccc(C(O)C(F)(F)C(=O)C23CC4CC(CC(C4)C2)C3)cc1` (stereo unspecified), the Activity result with HEK293 is on record as “Non-toxic”.

In the case of `CC1(C)C2CCC(C(O)C(F)(F)C(=O)c3ccc4c(c3)OCO4)C1C2` (racemic), the Activity result in the data set on HEK293 is reported as “Toxic”.

Take `CC(=O)c1ccc(C(O)C(F)(F)C(=O)C23CC4CC(CC(C4)C2)C3)cc1` (racemic) [listing 1 of 2 here]: the concentration giving a half-maximal response (EC50) in [1] was above 100 µM.

In the case of `O=C(C12CC3CC(CC(C3)C1)C2)C(F)(F)C(O)/C=C/c1ccccc1` (racemic), the 50% effective concentration (EC50) in [1] is above 100 µM; on GABA-B receptor it was 40 µM.

As to `CC(=O)c1ccc(C(O)CC(=O)C23CC4CC(CC(C4)C2)C3)cc1` (racemic), on GABA-B receptor, the EC50 is above 100 µM.

The compound `COc1ccc(C(O)C(F)(F)C(=O)c2ccc3ccccc3c2)cc1` (racemic) yielded a concentration for a half-maximal effect (EC50) in data set [1] above 100 µM.

In the case of `CCC/C=C/C(O)C(F)(F)C(=O)c1ccc2ccccc2c1` (racemic), the concentration giving a half-maximal response (EC50) in [1] was above 100 µM.

In [1], `C/C=C/C=C/C(O)C(F)(F)C(=O)c1ccc2ccccc2c1` (racemic) yielded a concentration giving a half-maximal response (EC50) above 100 µM.

As to `O=C(c1ccc2ccccc2c1)C(F)(F)C(O)C1CCCCC1` (racemic), the EC50 in [1] is above 100 µM.

On to `C/C=C/C=C/C(O)C(F)(F)C(=O)/C=C/CCCC` (racemic), for which, at GABA-B receptor, the EC50 is above 100 µM.

Compound `CC(C)(C)c1cc(C(C)(C)C)c2c(c1)C(O)(C(F)(F)F)C(=O)O2` (racemic) had an EC50 in data set [1] above 100 µM. Besides, the outcome with Mus musculus [2] and with Mus musculus [3] was Active.

As for `CC(=O)c1ccc(C(O)C(F)(F)C(=O)C23CC4CC(CC(C4)C2)C3)cc1` (racemic) [listing 2 of 2 here], the result in the data set with Mus musculus [4] and in the data set with Mus musculus [6] was Active. Moreover, the outcome in [5] and in data set [7] was inactive.

On to `NCC(CC(=O)O)c1ccc(Cl)cc1` (racemic) [BACLOFEN], for which, in data set [1], the EC50 is above 100 µM. Besides, the Activity in the data set with Mus musculus [8] came to 8.1 g; in the data set with Mus musculus [9], 26.3 g.
